ChEMBL document CHEMBL1765074, “Synthesis, evaluation and structural studies of antiproliferative tubulin-targeting azetidin-2-ones” (Bioorg Med Chem, 2011)
pIC50: −log10 of the molar value.

Assays:
MCF7 = test: Antiproliferative activity against human MCF7 cells by MTT assay; type: functional, cell-based
In short: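 MCF-7 cells grown in Eagle's MEM with 10% FBS, 2 mM L-glutamine, penicillin/streptomycin and 1% non-essential amino acids. Seeded at 2.5×10^4 cells/mL, left 24 h at 37°C, then treated 72 h across 1 nM–100 μM from ethanol stocks (vehicle 1% v/v). MTT at 1 mg/mL final for 2 h in darkness, DMSO solubilisation, absorbance read. IC50 is the mean of at least three experiments in triplicate.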

Bos taurus = species: Bos taurus; test: Inhibition of bovine tubulin polymerization assessed as reduction in Vmax at 10 uM by spectrophotometry
In short: (§1)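 Purified bovine tubulin was mixed with GTP and polymerisation started by warming from 4 °C to 37 °C. Absorbance at 340 nm was recorded every 30 s for 60 min at 37 °C, with 1% v/v ethanol as vehicle. Fold change in Vmax was calculated against the ethanol control. Runs were in triplicate.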

[1] = Cytotoxicity against CD-1 mouse mammary epithelial cells seeded at 50000 cells/ml assessed as viable cells at IC50 after 72 hrs by alamar blue assay; type: cell-based, Epithelial cell; details: read-out: Activity
In short: (§2)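 Primary mammary epithelial cells came from 14-18 day pregnant CD-1 mice and were seeded at 25,000 or 50,000 cells/mL. After 24 h they were exposed 72 h to 1 nM–100 μM compound from ethanol stocks (vehicle ethanol 1% v/v). Viability was read with alamar blue.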

[2] = Cytotoxicity against CD-1 mouse mammary epithelial cells seeded at 50000 cells/ml assessed as viable cells at 10 uM after 72 hrs by alamar blue assay; type: cell-based, Epithelial cell; details: read-out: Activity; in short: as §2
MDA-MB-231 = test: Antiproliferative activity against human MDA-MB-231 cells by MTT assay; type: functional, cell-based
In short: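 MDA-MB-231 cells in DMEM with 10% FBS, 2 mM L-glutamine and penicillin/streptomycin were seeded at 2.5×10^4 cells/mL and held 24 h at 37°C. They then got ethanol-stock compound over 1 nM–100 μM (vehicle 1% v/v ethanol) for 72 h. MTT at 1 mg/mL final was added for 2 h in the dark, then DMSO for 20 min before absorbance. Untreated = 100% viability. IC50 is the mean ± S.E.M. of ≥3 triplicate experiments.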

[3] = Cytotoxicity against CD-1 mouse mammary epithelial cells seeded at 25000 cells/ml assessed as viable cells at IC50 after 72 hrs by alamar blue assay; type: cell-based, Epithelial cell; details: read-out: Activity; in short: as §2
[4] = Inhibition of bovine tubulin polymerization by spectrophotometry; set-up: species or system Bos taurus; in short: as §1
[5] = Cytotoxicity against CD-1 mouse mammary epithelial cells seeded at 25000 cells/ml assessed as viable cells at 10 uM after 72 hrs by alamar blue assay; type: cell-based, Epithelial cell; details: read-out: Activity; in short: as §2
[6] = Inhibition of bovine tubulin polymerization assessed as concentration required for 50% Vmax inhibition by spectrophotometry; set-up: species or system Bos taurus

SMILES | pIC50 (MCF7) | also measured
COc1ccc([C@@H]2C(c3cc4ccccc4n3C)C(=O)N2c2cc(OC)c(OC)c(OC)c2)cc1 (stereo partly drawn) | 5.18 | –
COc1ccc([C@@H]2[C@@H](c3cccs3)C(=O)N2c2cc(OC)c(OC)c(OC)c2)cc1O | 8.15 | fold change (FC) (Bos taurus): 3.2; viability at 72 h [1]: 90.6%; viability at 72 h, 10 µM [2]: 74.8%; pIC50 (MDA-MB-231): 6.74; viability at 72 h [3]: 90.7%; pIC50 [4]: 5.20; viability at 72 h, 10 µM [5]: 71.2%; pIC50 [6]: 5.86
COc1ccc([C@@H]2[C@@H](c3ccsc3)C(=O)N2c2cc(OC)c(OC)c(OC)c2)cc1O | 8.00 | pIC50 (MDA-MB-231): 7.31
COc1ccc([C@@H]2[C@@H](c3cccs3)C(=O)N2c2cc(OC)c(OC)c(OC)c2)cc1N | 7.38 | pIC50 (MDA-MB-231): 6.96
COc1ccc([C@@H]2[C@@H](C(O)c3ccoc3)C(=O)N2c2cc(OC)c(OC)c(OC)c2)cc1 (stereo partly drawn) | 5.96 | –
COc1ccc([C@@H]2[C@@H](C(O)c3cccs3)C(=O)N2c2cc(OC)c(OC)c(OC)c2)cc1 (stereo partly drawn) | 5.92 | –
COc1ccc([C@@H]2[C@@H](C(O)c3ccc(C)s3)C(=O)N2c2cc(OC)c(OC)c(OC)c2)cc1 (stereo partly drawn) | 5.90 | –
COc1ccc([C@@H]2[C@@H](C(=O)c3cccs3)C(=O)N2c2cc(OC)c(OC)c(OC)c2)cc1 | 6.02 | –
COc1ccc([C@@H]2[C@@H](C(=O)c3ccsc3)C(=O)N2c2cc(OC)c(OC)c(OC)c2)cc1 | 6.33 | –
COc1ccc([C@@H]2/C(=C/c3cccs3)C(=O)N2c2cc(OC)c(OC)c(OC)c2)cc1 | 5.39 | –
COc1ccc(C2/C(=C/c3ccc(C)s3)C(=O)N2c2cc(OC)c(OC)c(OC)c2)cc1 (stereo not drawn) | 6.24 | –
COc1ccc([C@@H]2C(C3CCCCC3)C(=O)N2c2cc(OC)c(OC)c(OC)c2)cc1 (mixture of isomers) | 6.24 | –
COc1ccc([C@H]2N(c3cc(OC)c(OC)c(OC)c3)C(=O)C2(C)c2ccccc2)cc1 (mixture of isomers) | 4.36 | –
